Measurements taken from ChEMBL document CHEMBL1208778, “Synthesis and anti-cancer activity of chalcone linked imidazolones” (2010).
Calls of active or inactive are those of the source. The calls are words filed in the database; no cut-off is given here.

Legend:
Format in all cases: functional
[1] = Growth inhibition of human RPMI8266 cells
In short: (§1)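 Five-dose testing was run within the NCI (Bethesda) in vitro Anticancer Screen Program on a panel of 53 human tumour cell lines from nine cancer types. Growth inhibition is reported as GI50.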

K562 = experiment: Growth inhibition of human K562 cells; in short: as §1
A549 = experiment: Growth inhibition of human A549 cells; in short: as §1
EKVX = experiment: Growth inhibition of human EKVX cells; in short: as §1
HOP-62 = experiment: Growth inhibition of human HOP62 cells; in short: as §1
NCI-H226 = experiment: Growth inhibition of human NCI-H226 cells; in short: as §1
NCI-H23 = experiment: Growth inhibition of human NCI-H23 cells; in short: as §1
NCI-H322M = experiment: Growth inhibition of human NCI-H322M cells; in short: as §1
NCI-H460 = experiment: Growth inhibition of human NCI-H460 cells; in short: as §1
NCI-H522 = experiment: Growth inhibition of human NCI-H522 cells; in short: as §1
COLO 205 = experiment: Growth inhibition of human COLO205 cells; in short: as §1
HCC 2998 = experiment: Growth inhibition of human HCC2998 cells; in short: as §1
HCT-116 = experiment: Growth inhibition of human HCT116 cells; in short: as §1
HCT-15 = experiment: Growth inhibition of human HCT15 cells; in short: as §1
HT-29 = experiment: Growth inhibition of human HT-29 cells; in short: as §1
KM12 = experiment: Growth inhibition of human KM12 cells; in short: as §1
SW-620 = experiment: Growth inhibition of human SW620 cells
In short: (§2)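 Compounds that passed a preliminary screen were tested at five doses in the NCI (Bethesda) in vitro Anticancer Screen Program against a 53-line human tumour panel spanning leukemia, lung, colon, CNS, melanoma, ovarian, renal, prostate and breast. Growth inhibition is reported as GI50.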

SF-268 = experiment: Growth inhibition of human SF268 cells; in short: as §1
SF-295 = experiment: Growth inhibition of human SF295 cells; in short: as §1
SF-539 = experiment: Growth inhibition of human SF539 cells; in short: as §1
SNB-19 = experiment: Growth inhibition of human SNB19 cells; in short: as §2
SNB-75 = experiment: Growth inhibition of human SNB75 cells; in short: as §2
U-251 = experiment: Growth inhibition of human U251 cells; in short: as §2
A498 = experiment: Growth inhibition of human A498 cells; in short: as §1
786-0 = experiment: Growth inhibition of human 786-0 cells; in short: as §1
ACHN = experiment: Growth inhibition of human ACHN cells; in short: as §1
CAKI-1 = experiment: Growth inhibition of human Caki1 cells; in short: as §1
RXF 393 = experiment: Growth inhibition of human RXF393 cells; in short: as §1
SN12C = experiment: Growth inhibition of human SN12C cells; in short: as §2
TK-10 = experiment: Growth inhibition of human TK10 cells; in short: as §2
UO-31 = experiment: Growth inhibition of human UO31 cells; in short: as §2
PC-3 = experiment: Growth inhibition of human PC3 cells; in short: as §1
OVCAR-3 = experiment: Growth inhibition of human OVCAR-3 cells; in short: as §1
OVCAR-4 = experiment: Growth inhibition of human OVCAR4 cells; in short: as §1
OVCAR-5 = experiment: Growth inhibition of human OVCAR5 cells; in short: as §1
OVCAR-8 = experiment: Growth inhibition of human OVCAR8 cells; in short: as §1
NCI/ADR-RES = experiment: Growth inhibition of human NCI/ADR-RES cells; in short: as §1
SK-OV-3 = experiment: Growth inhibition of human SKOV3 cells; in short: as §2
MCF7 [2] = experiment: Growth inhibition of human MCF7 cells; in short: as §1
MDA-MB-231 = experiment: Growth inhibition of human MDA-MB-231 cells; in short: as §1
Hs-578T = experiment: Growth inhibition of human Hs 578T cells; in short: as §1
BT-549 = experiment: Growth inhibition of human BT549 cells; in short: as §1
T47D = experiment: Growth inhibition of human T47D cells; in short: as §2
LOX IMVI = experiment: Growth inhibition of human LOXIMVI cells; in short: as §1
Malme-3M = experiment: Growth inhibition of human MALME-3M cells; in short: as §1
M14 = experiment: Growth inhibition of human M14 cells; in short: as §1
MDA-MB-435 = experiment: Growth inhibition of human MDA-MB-435 cells; in short: as §1
SK-MEL-2 = experiment: Growth inhibition of human SK-MEL-2 cells; in short: as §1
SK-MEL-28 = experiment: Growth inhibition of human SK-MEL-28 cells; in short: as §1
SK-MEL-5 = experiment: Growth inhibition of human SK-MEL-5 cells; in short: as §1
UACC-257 = experiment: Growth inhibition of human UACC257 cells; in short: as §2
UACC-62 = experiment: Growth inhibition of human UACC62 cells; in short: as §2
MCF7 [3] = experiment: Cell cycle arrest in human MCF7 cells assessed as accumulation at G0 phase at 10 uM after 24 hrs by FACS analysis
In short: (§3)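 MCF-7 breast carcinoma cells were exposed to 10 µM test compound for 24 h, with DMSO as the vehicle control. Cell-cycle distribution was read by FACS as the percentage of cells in G0, G1, S and G2/M.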

MCF7 [4] = experiment: Cell cycle arrest in human MCF7 cells assessed as accumulation at G1 phase at 10 uM after 24 hrs by FACS analysis; in short: as §3
MCF7 [5] = experiment: Cell cycle arrest in human MCF7 cells assessed as accumulation at S phase at 10 uM after 24 hrs by FACS analysis; in short: as §3
MCF7 [6] = experiment: Cell cycle arrest in human MCF7 cells assessed as accumulation at G2/M phase at 10 uM after 24 hrs by FACS analysis; in short: as §3
MCF7 [7] = experiment: Cell cycle arrest in human MCF7 cells assessed as accumulation at G0 phase at 30 uM after 24 hrs by FACS analysis
In short: (§4)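 MCF-7 cells were treated at 30 µM for 24 h alongside a DMSO control. Fractions in G0, G1, S and G2/M phases were measured by FACS, and values are means of three experiments.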

MCF7 [8] = experiment: Cell cycle arrest in human MCF7 cells assessed as accumulation at G1 phase at 30 uM after 24 hrs by FACS analysis; in short: as §4
MCF7 [9] = experiment: Cell cycle arrest in human MCF7 cells assessed as accumulation at S phase at 30 uM after 24 hrs by FACS analysis; in short: as §4
MCF7 [10] = experiment: Cell cycle arrest in human MCF7 cells assessed as accumulation at G2/M phase at 30 uM after 24 hrs by FACS analysis; in short: as §4

GI50 (K562): 0.59 µM | GI50 (A549): 3.03 µM | GI50 (NCI-H226): 14.4 µM | GI50 (NCI-H23): 2 µM | GI50 (NCI-H322M): 3.61 µM | GI50 (NCI-H460): 1.73 µM | GI50 (NCI-H522): 1.05 µM | GI50 (COLO 205): 1.52 µM | GI50 (HCC 2998): 1.92 µM | GI50 (HCT-116): 0.74 µM | GI50 (HCT-15): 1.89 µM | GI50 (HT-29): 1.7 µM | GI50 (SW-620): 1.03 µM | GI50 (U-251): 1.23 µM | GI50 (786-0): 1.59 µM | GI50 (ACHN): 1.74 µM | GI50 (PC-3): 2.63 µM | GI50 (OVCAR-3): 1.48 µM | GI50 (OVCAR-4): 3.77 µM | GI50 (OVCAR-5): 4.38 µM | GI50 (OVCAR-8): 2.32 µM | GI50 (SK-OV-3): 5.12 µM | GI50 (MCF7 [2]): 0.47 µM | GI50 (MDA-MB-231): 4.19 µM | GI50 (BT-549): 1.52 µM | GI50 (T47D): 3.08 µM | GI50 (MDA-MB-435): 2.11 µM | GI50 (SK-MEL-2): 3.02 µM | GI50 (SK-MEL-28): 1.61 µM | GI50 (SK-MEL-5): 2.76 µM
SMILES: COc1cc(/C=C/C(=O)c2cccc(-n3cc(-c4cc(OC)c(OC)c(OC)c4)[nH]c3=O)c2)cc(OC)c1OC
GI50 [1]: 0.23 µM | GI50 (EKVX): 9.47 µM | GI50 (HOP-62): 3.08 µM | GI50 (KM12): 1.12 µM | GI50 (SF-268): 2.2 µM | GI50 (SF-295): 4.96 µM | GI50 (SF-539): 3.12 µM | GI50 (SNB-19): 4.07 µM | GI50 (SNB-75): 5.13 µM | GI50 (A498): 20.3 µM | GI50 (CAKI-1): 2.89 µM | GI50 (RXF 393): 1.62 µM | GI50 (SN12C): 2.75 µM | GI50 (TK-10): 3 µM | GI50 (UO-31): 0.96 µM | GI50 (NCI/ADR-RES): 2.1 µM | GI50 (Hs-578T): inactive | GI50 (LOX IMVI): 1.23 µM | GI50 (Malme-3M): 1.8 µM | GI50 (M14): 2.12 µM | GI50 (UACC-257): 2.22 µM | GI50 (UACC-62): 1.87 µM | Activity (MCF7 [3]): 3.63% | Activity (MCF7 [4]): 47.6% | Activity (MCF7 [5]): 25.65% | Activity (MCF7 [6]): 23.12% | Activity (MCF7 [7]): 39.7% | Activity (MCF7 [8]): 42.7% | Activity (MCF7 [9]): 7.85% | Activity (MCF7 [10]): 9.75%
